Results: ChEMBL document CHEMBL1777721, “Phenolic compounds with NF-κB inhibitory effects from the fungus Phellinus baumii” (Bioorg Med Chem Lett, 2011)

What was measured:
[1] = Inhibition of basal NF-kappaB-dependent reporter gene transcription in androgen-insensitive human PC3 cells
LNCaP = experiment: Inhibition of LPS-induced NF-kappaB-dependent reporter gene transcription in androgen-sensitive human LNCap cells; type: cell-based; details: for inhibition: dose or concentration not given here
Summary of the method: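 Luciferase NF-κB reporter assay in androgen-sensitive LNCaP prostate cancer cells. Cells were pretreated with the test compound, then stimulated with LPS to activate NF-κB. Reporter activity was read at three concentrations and expressed as percent reduction of the LPS-induced signal.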

[2] = Homo sapiens, PC-3, read-out: IC50

Row | Structure (SMILES) | IC50 [1, 2] [µM] | IC50 ([1]; pc-3) | Activity (LNCaP) | inhibition (LNCaP) [%]
1 | COc1cc2c(c(O)c1Cc1ccccc1O)C(=O)C[C@H](c1ccc(O)cc1)O2 | 36.4 |  | Dose-dependent effect | 35
2 | CC(=O)/C(=C\c1ccc(O)c(O)c1)c1c(O)cc(/C=C/c2ccc(O)c(O)c2)oc1=O [INTERFUNGIN B] | 71.2 |  |  | 
3 | COc1cc(O)c2c(c1Cc1ccccc1O)O[C@@H](c1ccc(O)cc1)CC2=O [METHYLPHELLIGRIN B] | 22.5 |  | Dose-dependent effect | 62.5
4 | COc1cc2c(c(O)c1Cc1ccccc1O)C(=O)C[C@@H](c1ccc(O)cc1)O2 | 36.4 |  |  | 
5 | O=C(O)CC1Oc2cc(/C=C/c3ccc(O)c(O)c3)oc(=O)c2-c2cc(O)c(O)cc21 (stereo not given) [PHELLIBAUMIN B] | 41.4 |  |  | 
6 | CCOC(=O)/C(=C\c1ccc(O)c(O)c1)c1c(O)cc(/C=C/c2ccc(O)c(O)c2)oc1=O [PHELLIBAUMIN E] | 52.9 |  |  | 
7 | COc1cc(O)c2c(c1Cc1ccccc1O)O[C@H](c1ccc(O)cc1)CC2=O | 22.5 |  |  | 
8 | O=c1oc2cc(O)c1-c1cc(O)c(O)cc1/C=C/c1cc3c(c(=O)o1)[C@H](c1cc(O)c(c(=O)o1)-c1cc(O)c(O)cc1/C=C/c1cc4c(c(=O)o1)[C@H]2[C@@H](c1ccc(O)c(O)c1)O4)[C@@H](c1ccc(O)c(O)c1)O3 [PHELLIGRIDIMER A] |  | Not Active |  | 

Continued by falling IC50 [1, 2], values first:

Row | IC50 [1, 2] [µM] | IC50 ([1]; pc-3) | Structure (SMILES) | Activity (LNCaP) | inhibition (LNCaP) [%]
9 | 84.9 |  | O=c1oc2cc(-c3c(-c4ccc(O)c(O)c4)oc4cc(/C=C/c5ccc(O)c(O)c5)oc(=O)c34)oc(=O)c2c2cc(O)c(O)cc12 [PHELLIGRIDIN H] |  | 
10 | 74.6 |  | O=C(O)/C(=C\c1ccc(O)c(O)c1)c1c(O)cc(/C=C/c2ccc(O)c(O)c2)oc1=O [PHELLIBAUMIN D] |  | 
11 | 62.3 |  | O=c1oc(/C=C/c2ccc(O)c(O)c2)cc(O)c1/C(=C/c1ccc(O)c(O)c1)c1cc2oc(=O)c3cc(O)c(O)cc3c2c(=O)o1 [PHELLIBAUMIN C] |  | 
12 | 54.5 |  | O=C1C[C@@H](c2ccc(O)cc2)Oc2cc(O)c(Cc3ccccc3O)c(O)c21 |  | 
13 | 54.5 |  | O=C1C[C@H](c2ccc(O)cc2)Oc2cc(O)c(Cc3ccccc3O)c(O)c21 [PHELLIGRIN A] | Dose-dependent effect | 18.4
14 | 53 |  | O=c1oc(/C=C/c2ccc(O)c(O)c2)cc2oc3cc(O)c(O)cc3c12 [PHELLIBAUMIN A] |  | 
